Reference: ChEMBL document CHEMBL4014350, “Alkoxyurea-Based Histone Deacetylase Inhibitors Increase Cisplatin Potency in Chemoresistant Cancer Cell Lines” (J Med Chem, 2017)

Experiments:
[1] = Inhibition of HDAC in human A2780 cells using Boc-Lys(epsilon-Ac)-AMC as substrate preincubated for 18 hrs followed by substrate addition measured after 3 hrs by fluorescence assay; type: cell-based
[2] = test system: A2780cisR; assay: Antiproliferative activity against human A2780cisR cells measured after 72 hrs by MTT assay; type: functional, cell-based
[3] = test system: A2780; assay: Antiproliferative activity against human A2780 cells measured after 72 hrs by MTT assay; type: functional, cell-based; conditions: A2780, 72 h
[4] = Inhibition of HDAC in human A2780CisR cells using Boc-Lys(epsilon-Ac)-AMC as substrate preincubated for 18 hrs followed by substrate addition measured after 3 hrs by fluorescence assay; type: cell-based
[5] = Inhibition of HDAC in human Cal27CisR cells using Boc-Lys(epsilon-Ac)-AMC as substrate preincubated for 18 hrs followed by substrate addition measured after 3 hrs by fluorescence assay; type: cell-based
[6] = test system: CAL-27; assay: Antiproliferative activity against human CAL27 cells measured after 72 hrs by MTT assay; type: functional, cell-based; conditions: CAL-27, 72 h
[7] = Inhibition of HDAC in human CAL27 cells using Boc-Lys(epsilon-Ac)-AMC as substrate preincubated for 18 hrs followed by substrate addition measured after 3 hrs by fluorescence assay; type: cell-based; conditions: CAL-27
[8] = Antiproliferative activity against human Cal27CisR cells measured after 72 hrs by MTT assay; type: functional, cell-based
[9] = organism: Homo sapiens; assay: Selectivity ratio of IC50 for HDAC in human A2780 cells to IC50 for HDAC in human A2780CisR cells; type: cell-based
[10] = target: T1, Protein deacetylase HDAC6 (Homo sapiens, UniProt Q9UBN7); assay: Inhibition of full length human recombinant N-terminal GST-tagged HDAC6 expressed in baculovirus infected sf9 cells Z-(Ac)Lys-AMC as substrate measured after 90 mins by fluorescence assay
T1 sequence (Q9UBN7 whole entry): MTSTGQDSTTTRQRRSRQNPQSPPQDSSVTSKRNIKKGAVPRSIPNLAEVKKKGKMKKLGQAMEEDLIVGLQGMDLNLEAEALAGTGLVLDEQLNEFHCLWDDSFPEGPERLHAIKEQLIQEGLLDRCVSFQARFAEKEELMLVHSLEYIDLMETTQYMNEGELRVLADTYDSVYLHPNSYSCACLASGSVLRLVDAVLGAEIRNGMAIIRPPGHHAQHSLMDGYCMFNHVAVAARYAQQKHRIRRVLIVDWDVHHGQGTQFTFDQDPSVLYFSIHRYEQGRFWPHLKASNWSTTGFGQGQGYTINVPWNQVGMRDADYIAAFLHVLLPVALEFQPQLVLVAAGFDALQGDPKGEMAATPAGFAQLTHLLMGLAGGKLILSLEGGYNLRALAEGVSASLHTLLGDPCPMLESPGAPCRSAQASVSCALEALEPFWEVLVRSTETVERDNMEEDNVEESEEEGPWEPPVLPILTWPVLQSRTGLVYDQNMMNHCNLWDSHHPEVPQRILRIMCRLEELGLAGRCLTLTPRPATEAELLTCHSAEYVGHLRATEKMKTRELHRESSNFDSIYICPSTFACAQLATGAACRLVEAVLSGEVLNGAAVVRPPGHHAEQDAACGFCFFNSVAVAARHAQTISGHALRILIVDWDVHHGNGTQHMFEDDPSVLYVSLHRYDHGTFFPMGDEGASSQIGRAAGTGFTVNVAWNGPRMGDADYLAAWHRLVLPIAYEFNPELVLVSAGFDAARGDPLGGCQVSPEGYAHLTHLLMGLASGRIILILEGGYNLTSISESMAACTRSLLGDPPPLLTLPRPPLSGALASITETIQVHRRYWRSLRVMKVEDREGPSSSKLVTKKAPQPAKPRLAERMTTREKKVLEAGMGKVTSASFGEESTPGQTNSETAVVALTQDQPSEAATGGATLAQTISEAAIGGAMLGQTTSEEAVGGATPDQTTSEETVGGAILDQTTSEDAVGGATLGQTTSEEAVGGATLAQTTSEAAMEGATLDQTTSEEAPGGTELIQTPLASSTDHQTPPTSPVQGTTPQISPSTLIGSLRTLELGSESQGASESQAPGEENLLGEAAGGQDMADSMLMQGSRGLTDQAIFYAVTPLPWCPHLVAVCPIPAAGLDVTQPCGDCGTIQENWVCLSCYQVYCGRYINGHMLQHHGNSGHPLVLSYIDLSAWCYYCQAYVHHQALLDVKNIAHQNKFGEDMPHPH

[11] = target: T2, Histone deacetylase 8 (Homo sapiens, UniProt Q9BY41); assay: Inhibition of human HDAC8 using Z-L-Lys(epsilon-trifluoroacetyl)-AMC as substrate measured after 90 mins by fluorescence assay
T2 sequence (Q9BY41 whole entry): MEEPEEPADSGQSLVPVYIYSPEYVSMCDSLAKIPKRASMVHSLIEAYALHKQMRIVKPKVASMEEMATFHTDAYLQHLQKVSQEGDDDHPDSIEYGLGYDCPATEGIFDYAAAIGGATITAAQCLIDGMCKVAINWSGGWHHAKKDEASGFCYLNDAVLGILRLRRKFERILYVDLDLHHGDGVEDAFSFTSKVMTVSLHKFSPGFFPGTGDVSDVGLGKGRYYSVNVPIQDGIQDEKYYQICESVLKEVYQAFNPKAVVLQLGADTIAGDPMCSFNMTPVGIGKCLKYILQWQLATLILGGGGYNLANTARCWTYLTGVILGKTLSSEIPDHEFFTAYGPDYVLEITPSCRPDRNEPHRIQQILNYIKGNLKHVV

[12] = target: Histone deacetylase 1 (Homo sapiens, UniProt Q13547); assay: Inhibition of recombinant full length human C-terminal FLAG/His-tagged HDAC1 expressed in baculovirus infected sf9 cells using Z-(Ac)Lys-AMC as substrate measured after 90 mins by fluorescence assay
[13] = target: Histone deacetylase 4 (Homo sapiens, UniProt P56524); assay: Inhibition of recombinant human N-terminal GST-tagged/C-terminal His-tagged HDAC4 expressed in insect cells using Boc-K(Ac)-AMC as substrate by fluorescence assay
[14] = test system: CAL-27; assay: Potentiation of cisplatin-induced cytotoxicity against human CAL27 cells assessed as decrease in cell viability at 10 uM preincubated for 48 hrs followed by cisplatin treatment measured after 72 hrs by MTT assay relative to cisplatin alone; type: functional
How it was run: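 Cells were preincubated 48 h with HDAC inhibitor, then cisplatin was added over a concentration range for 72 h, with MTT read-out. Shift factor is cisplatin-alone IC50 divided by combination IC50. Data are mean ± SEM of pooled data from at least three independent experiments, each in triplicate. Significance was by t test (p < 0.05).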

Chain of Histone deacetylase 1 (Q13547 whole entry): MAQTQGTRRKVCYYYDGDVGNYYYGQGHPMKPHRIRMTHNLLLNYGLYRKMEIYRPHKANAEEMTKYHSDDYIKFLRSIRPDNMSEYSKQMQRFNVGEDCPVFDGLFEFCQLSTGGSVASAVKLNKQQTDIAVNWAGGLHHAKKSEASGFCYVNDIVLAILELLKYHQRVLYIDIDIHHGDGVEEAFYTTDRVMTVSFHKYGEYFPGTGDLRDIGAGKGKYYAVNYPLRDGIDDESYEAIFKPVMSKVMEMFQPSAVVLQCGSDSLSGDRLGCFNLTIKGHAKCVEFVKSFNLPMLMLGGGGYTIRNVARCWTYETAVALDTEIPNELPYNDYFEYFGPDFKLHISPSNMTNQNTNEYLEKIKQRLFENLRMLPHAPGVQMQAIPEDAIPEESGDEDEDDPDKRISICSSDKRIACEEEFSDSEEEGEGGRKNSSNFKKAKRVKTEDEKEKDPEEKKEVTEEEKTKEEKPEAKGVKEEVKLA
Chain of Histone deacetylase 4 (P56524 whole entry): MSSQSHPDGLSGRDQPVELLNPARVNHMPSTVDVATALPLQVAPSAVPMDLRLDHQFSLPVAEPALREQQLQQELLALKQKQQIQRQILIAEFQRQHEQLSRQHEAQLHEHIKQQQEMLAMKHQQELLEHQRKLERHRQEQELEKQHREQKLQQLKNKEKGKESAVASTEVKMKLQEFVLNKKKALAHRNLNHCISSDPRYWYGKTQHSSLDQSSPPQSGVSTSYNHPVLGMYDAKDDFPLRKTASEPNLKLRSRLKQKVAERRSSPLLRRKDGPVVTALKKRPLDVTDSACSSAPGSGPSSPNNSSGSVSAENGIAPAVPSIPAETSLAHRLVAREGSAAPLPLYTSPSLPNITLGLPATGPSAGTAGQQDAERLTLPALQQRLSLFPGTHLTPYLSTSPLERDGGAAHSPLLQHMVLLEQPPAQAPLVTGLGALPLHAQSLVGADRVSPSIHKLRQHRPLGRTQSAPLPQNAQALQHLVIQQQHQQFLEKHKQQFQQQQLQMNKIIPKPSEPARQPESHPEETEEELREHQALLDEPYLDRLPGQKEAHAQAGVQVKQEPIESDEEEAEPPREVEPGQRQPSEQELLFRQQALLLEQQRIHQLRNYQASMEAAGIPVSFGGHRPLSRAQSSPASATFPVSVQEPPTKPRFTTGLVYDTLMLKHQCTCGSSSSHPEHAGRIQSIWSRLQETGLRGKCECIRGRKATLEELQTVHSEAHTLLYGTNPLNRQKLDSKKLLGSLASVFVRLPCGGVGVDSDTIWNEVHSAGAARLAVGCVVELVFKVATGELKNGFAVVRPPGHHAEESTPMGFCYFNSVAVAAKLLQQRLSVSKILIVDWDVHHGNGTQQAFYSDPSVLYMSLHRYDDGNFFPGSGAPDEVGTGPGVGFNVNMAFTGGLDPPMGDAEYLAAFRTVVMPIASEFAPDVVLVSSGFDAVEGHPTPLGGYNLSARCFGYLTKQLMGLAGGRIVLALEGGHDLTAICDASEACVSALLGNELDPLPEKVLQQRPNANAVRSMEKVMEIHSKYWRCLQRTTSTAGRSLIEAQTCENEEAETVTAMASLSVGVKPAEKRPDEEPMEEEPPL

SMILES | IC50 [1] | IC50 [2] | IC50 [3] | IC50 [4] | IC50 [5] | IC50 [7] | IC50 [10] | IC50 [11] | IC50 [12] | IC50 [13] | IC50 [6] | IC50 [8] | Ratio IC50 [9] | fold change (FC) [14]
O=C(CCCCCONC(=O)Nc1cnc2ccccc2c1)NO | 1.1 µM | 11.6 µM |  | 0.9 µM | 1.3 µM | 1.3 µM | 0.0517 µM | 11.2 µM | 0.189 µM | > 10 µM | 3 µM | 5.4 µM |  | 
COc1cc(NC(=O)NOCCCCCC(=O)NO)c2nc(OC(C)C)cc(C)c2c1Oc1cccc(C(F)(F)F)c1 | 149 µM | 3.6 µM | 1.7 µM |  | 56 µM | 107 µM |  |  |  |  | 3.9 µM | 2.9 µM |  | 
O=C(CCCCCONC(=O)Nc1cccc2cccnc12)NO | 2.1 µM | 1 µM | 3 µM | 0.9 µM | 0.9 µM | 0.9 µM |  |  |  |  | 1.1 µM | 2.2 µM | 2 to 3.4 | 
O=C(CCCCCONC(=O)Nc1cccc2ccccc12)NO | 1.1 µM | 7.9 µM |  | 0.9 µM | 1 µM | 1.1 µM |  |  |  |  | 1.6 µM | 3.9 µM |  | 

Continued, in another order:

IC50 [1] | IC50 [2] | IC50 [3] | IC50 [4] | IC50 [5] | IC50 [7] | IC50 [10] | IC50 [11] | IC50 [12] | IC50 [13] | SMILES | IC50 [6] | IC50 [8] | Ratio IC50 [9] | fold change (FC) [14]
2.4 µM | 10.5 µM | 27.3 µM | 2 µM | 1.1 µM | 1.4 µM |  |  |  |  | O=C(CCCCCONC(=O)Nc1ccc2ncccc2c1)NO | 5.8 µM | 7.6 µM |  | 
5.1 µM | 1.6 µM | 1.4 µM | 1.6 µM | 1 µM | 1 µM |  |  |  |  | O=C(CCCCCONC(=O)Nc1ccc2ccccc2c1)NO | 1.7 µM | 2.3 µM | 2 to 3.4 | 
 | 44.2 µM | 46.8 µM |  | 204 µM | 190 µM |  |  |  |  | CN(O)C(=O)CCCCCONC(=O)Nc1cccc2ccccc12 | 43.7 µM | 65.8 µM |  | 
1.68 µM |  |  |  |  |  |  |  |  |  | O=C(CCCCCCC(=O)Nc1ccccc1)NO [VORINOSTAT] |  |  |  | 
 |  |  |  | 12.1 µM | 16.1 µM |  |  |  |  | CN1CCc2c(c3ccccc3n2Cc2ccc(C(=O)NO)cc2)C1 [TUBASTATIN A] | 4.6 µM | 10.8 µM |  | 1.1
3.3 µM | 1.3 µM | 4.3 µM | 1.7 µM | 2.8 µM | 3.4 µM |  |  |  |  | Cc1ccc2cccc(NC(=O)NOCCCCCC(=O)NO)c2n1 | 2.2 µM | 4.7 µM | 2 to 3.4 | 
